Measurements of several laboratories.
Lines come from different studies, so protocols differ.
Organism: Micrococcus luteus
Observed: microbial growth

Compound	method	strain	time	MIC
O=C(O)CN1C(=O)/C(=C/c2ccc(-c3ccc(N(c4ccccc4)c4ccccc4)cc3)cc2)SC1=S	broth dilution	ATCC10240	–	0.98 µg/mL
C/C=C(\C)c1cc(OC(=O)c2c(C)c(Cl)c(O)c(Cl)c2O)c(C)c(O)c1C(=O)O	broth dilution	ML01	–	64 µg/mL
CC(=O)NCN1N=C(C)C(=NNn2c(-c3ccccc3)nc3ccccc3c2=O)C1=O	broth dilution	–	24 h	59.9 µM
CC1(C)S[C@@H]2[C@H](NC(=O)[C@H](N)c3ccccc3)C(=O)N2[C@H]1C(=O)O	broth dilution	ML01	–	0.13 µg/mL
CC1=NN(CNC(=O)c2ccccn2)C(=O)C1=NNn1c(-c2ccccc2)nc2ccccc2c1=O	broth dilution	–	24 h	52 µM
CN(C)[C@@H]1C(O)=C(C(N)=O)C(=O)[C@@]2(O)C(O)=C3C(=O)c4c(O)cccc4[C@@](C)(O)[C@H]3C[C@@H]12	–	–	–	2 µg/mL
O=C1NC(=S)S/C1=C\c1ccc(-c2ccc(N(c3ccccc3)c3ccccc3)cc2)cc1	broth dilution	ATCC10240	–	31.1 µg/mL
C/C=C(\C)c1cc(O)c(C)c(OC(=O)c2c(C)cc(O)c(Cl)c2O)c1	broth dilution	ML01	–	4 µg/mL
CC1=NN(CNc2ccccn2)C(=O)C1=NNn1c(-c2ccccc2)nc2ccccc2c1=O	broth dilution	–	24 h	110 µM
O=C1NC(=S)N/C1=C\c1ccc(-c2ccc(N(c3ccccc3)c3ccccc3)cc2)c2ccccc12	broth dilution	ATCC10240	–	> 1000 µg/mL
